According to ChEMBL document CHEMBL1153598, “Syntheses of low-hemolytic antimicrobial gratisin peptides” (Bioorg Med Chem Lett, 2009):
Values after ≈ are worked out from the molar mass of the structure shown. Non-standard residues stand in square brackets, D forms with d. Residues, ends and D or L forms follow the SMILES beside them. Orn = NCCC[C@H](N)C(=O)O

Assays:
Bacillus subtilis = experiment: Antibiotic activity against Bacillus subtilis NBRC 3513 by microplate dilution assay; type: functional
Method in brief: (§1)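 Minimum inhibitory concentration determined by microplate dilution, inoculum 10⁶ organisms per ml. Strains tested: Bacillus subtilis NBRC 3513, Bacillus megaterium ATCC 19213, Staphylococcus epidermidis NBRC 12933, Staphylococcus aureus NBRC 12732, Pseudomonas aeruginosa NBRC 3080, Escherichia coli NBRC 12734. MIC reported in µg/mL.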

Priestia megaterium = experiment: Antibiotic activity against Bacillus megaterium ATCC 19213 by microplate dilution assay; type: functional; method in brief: as §1
[1] = system: Staphylococcus epidermidis; experiment: Antibiotic activity against Staphylococcus epidermidis NBRC 12933 by microplate dilution assay; type: functional; method in brief: as §1
Staphylococcus aureus = experiment: Antibiotic activity against Staphylococcus aureus NBRC 12732 by microplate dilution assay; type: functional; method in brief: as §1
Pseudomonas aeruginosa = experiment: Antibiotic activity against Pseudomonas aeruginosa NBRC 3080 by microplate dilution assay; type: functional; method in brief: as §1
Escherichia coli = experiment: Antibiotic activity against Escherichia coli NBRC 12734 by microplate dilution assay; type: functional; method in brief: as §1
[2] = Cytotoxicity against human red blood cells assessed as hemolysis after 30 mins; type: cell-based; details: erythrocyte, 0.5 h

Row | SMILES | MIC (Bacillus subtilis) [µg/mL] | MIC (Priestia megaterium) [µg/mL] | MIC [1] [µg/mL] | MIC (Staphylococcus aureus) [µg/mL] | MIC (Pseudomonas aeruginosa) [µg/mL] | MIC (Escherichia coli) [µg/mL] | Activity [2]
1 | CC(C)C[C@@H]1NC(=O)[C@H](CCCN)NC(=O)[C@H](C(C)C)NC(=O)[C@@H](CCC(N)=O)NC(=O)[C@@H]2CCCN2C(=O)[C@@H](Cc2ccccc2)NC(=O)[C@H](CC(C)C)NC(=O)[C@H](CCCN)NC(=O)[C@H](C(C)C)NC(=O)[C@@H](CCC(N)=O)NC(=O)[C@@H]2CCCN2C(=O)[C@@H](Cc2ccccc2)NC1=O | 12.5 (≈ 8.94 µM) | 12.5 (≈ 8.94 µM) | 25 (≈ 17.9 µM) | 25 (≈ 17.9 µM) | > 100 | > 100 | Dose-dependent effect
2 | CC(C)C[C@@H]1NC(=O)[C@H](CCCN)NC(=O)[C@H](C(C)C)NC(=O)[C@@H]2CCCN2C(=O)[C@@H](Cc2ccccc2)NC(=O)[C@H](CC(C)C)NC(=O)[C@H](CCCN)NC(=O)[C@H](C(C)C)NC(=O)[C@@H]2CCCN2C(=O)[C@@H](Cc2ccccc2)NC1=O [GRAMICIDIN S] (cyclo(L[dF]PV[Orn]L[dF]PV[Orn])) | 3.13 (≈ 2.74 µM) | 3.13 (≈ 2.74 µM) | 3.13 (≈ 2.74 µM) | 3.13 (≈ 2.74 µM) | 25 (≈ 21.9 µM) | 25 (≈ 21.9 µM) | Dose-dependent effect
3 | CC(C)C[C@@H]1NC(=O)[C@H](CCCN)NC(=O)[C@H](C(C)C)NC(=O)[C@@H](CCC(=O)O)NC(=O)[C@@H]2CCCN2C(=O)[C@@H](Cc2ccccc2)NC(=O)[C@H](CC(C)C)NC(=O)[C@H](CCCN)NC(=O)[C@H](C(C)C)NC(=O)[C@@H](CCC(=O)O)NC(=O)[C@@H]2CCCN2C(=O)[C@@H](Cc2ccccc2)NC1=O | > 100 | > 100 | > 100 | > 100 | > 100 | > 100 | Dose-dependent effect
4 | CC(C)C[C@@H]1NC(=O)[C@H](CCCN)NC(=O)[C@H](C(C)C)NC(=O)[C@@H](Cc2cnc[nH]2)NC(=O)[C@@H]2CCCN2C(=O)[C@@H](Cc2ccccc2)NC(=O)[C@H](CC(C)C)NC(=O)[C@H](CCCN)NC(=O)[C@H](C(C)C)NC(=O)[C@@H](Cc2cnc[nH]2)NC(=O)[C@@H]2CCCN2C(=O)[C@@H](Cc2ccccc2)NC1=O | 12.5 (≈ 8.83 µM) | 12.5 (≈ 8.83 µM) | 25 (≈ 17.7 µM) | 12.5 (≈ 8.83 µM) | > 100 | > 100 | Dose-dependent effect
5 | CC(C)C[C@@H]1NC(=O)[C@H](CCCN)NC(=O)[C@H](C(C)C)NC(=O)[C@@H](CC(C)C)NC(=O)[C@@H]2CCCN2C(=O)[C@@H](Cc2ccccc2)NC(=O)[C@H](CC(C)C)NC(=O)[C@H](CCCN)NC(=O)[C@H](C(C)C)NC(=O)[C@@H](CC(C)C)NC(=O)[C@@H]2CCCN2C(=O)[C@@H](Cc2ccccc2)NC1=O | 6.25 (≈ 4.57 µM) | 6.25 (≈ 4.57 µM) | 12.5 (≈ 9.14 µM) | 12.5 (≈ 9.14 µM) | 100 (≈ 73.1 µM) | > 100 | Dose-dependent effect

Continued by falling MIC (Bacillus subtilis), values first:

Row | MIC (Bacillus subtilis) [µg/mL] | MIC (Priestia megaterium) [µg/mL] | MIC [1] [µg/mL] | MIC (Staphylococcus aureus) [µg/mL] | MIC (Pseudomonas aeruginosa) [µg/mL] | MIC (Escherichia coli) [µg/mL] | SMILES | Activity [2]
6 | 6.25 (≈ 4.57 µM) | 6.25 (≈ 4.57 µM) | 6.25 (≈ 4.57 µM) | 3.13 (≈ 2.29 µM) | 50 (≈ 36.6 µM) | 100 (≈ 73.1 µM) | CCCC[C@H]1NC(=O)[C@@H]2CCCN2C(=O)[C@@H](Cc2ccccc2)NC(=O)[C@H](CC(C)C)NC(=O)[C@H](CCCN)NC(=O)[C@H](C(C)C)NC(=O)[C@@H](CCCC)NC(=O)[C@@H]2CCCN2C(=O)[C@@H](Cc2ccccc2)NC(=O)[C@H](CC(C)C)NC(=O)[C@H](CCCN)NC(=O)[C@H](C(C)C)NC1=O | Dose-dependent effect
7 | 6.25 (≈ 4.26 µM) | 6.25 (≈ 4.26 µM) | 12.5 (≈ 8.52 µM) | 6.25 (≈ 4.26 µM) | 100 (≈ 68.1 µM) | 100 (≈ 68.1 µM) | CC(C)C[C@@H]1NC(=O)[C@H](CCCN)NC(=O)[C@H](C(C)C)NC(=O)[C@@H](Cc2ccc(O)cc2)NC(=O)[C@@H]2CCCN2C(=O)[C@@H](Cc2ccccc2)NC(=O)[C@H](CC(C)C)NC(=O)[C@H](CCCN)NC(=O)[C@H](C(C)C)NC(=O)[C@@H](Cc2ccc(O)cc2)NC(=O)[C@@H]2CCCN2C(=O)[C@@H](Cc2ccccc2)NC1=O [GRATISIN] | Dose-dependent effect
8 | 6.25 (≈ 4.35 µM) | 6.25 (≈ 4.35 µM) | 12.5 (≈ 8.71 µM) | 12.5 (≈ 8.71 µM) | 100 (≈ 69.6 µM) | > 100 | CC(C)C[C@@H]1NC(=O)[C@H](CCCN)NC(=O)[C@H](C(C)C)NC(=O)[C@@H](Cc2ccccc2)NC(=O)[C@@H]2CCCN2C(=O)[C@@H](Cc2ccccc2)NC(=O)[C@H](CC(C)C)NC(=O)[C@H](CCCN)NC(=O)[C@H](C(C)C)NC(=O)[C@@H](Cc2ccccc2)NC(=O)[C@@H]2CCCN2C(=O)[C@@H](Cc2ccccc2)NC1=O | Dose-dependent effect
9 | 6.25 (≈ 4.3 µM) | 3.13 (≈ 2.15 µM) | 6.25 (≈ 4.3 µM) | 3.13 (≈ 2.15 µM) | 12.5 (≈ 8.6 µM) | 12.5 (≈ 8.6 µM) | CC(C)C[C@@H]1NC(=O)[C@H](CCCN)NC(=O)[C@H](C(C)C)NC(=O)[C@@H](CCCNC(=N)N)NC(=O)[C@@H]2CCCN2C(=O)[C@@H](Cc2ccccc2)NC(=O)[C@H](CC(C)C)NC(=O)[C@H](CCCN)NC(=O)[C@H](C(C)C)NC(=O)[C@@H](CCCNC(=N)N)NC(=O)[C@@H]2CCCN2C(=O)[C@@H](Cc2ccccc2)NC1=O | Dose-dependent effect
